The values that follow come from ChEMBL document CHEMBL1138512, “A class of 2,4-bisanilinopyrimidine Aurora A inhibitors with unusually high selectivity against Aurora B” (J Med Chem, 2009).

In one assay the target is T1, Aurora kinase A (Homo sapiens, UniProt O14965).
T1 sequence (O14965 whole entry): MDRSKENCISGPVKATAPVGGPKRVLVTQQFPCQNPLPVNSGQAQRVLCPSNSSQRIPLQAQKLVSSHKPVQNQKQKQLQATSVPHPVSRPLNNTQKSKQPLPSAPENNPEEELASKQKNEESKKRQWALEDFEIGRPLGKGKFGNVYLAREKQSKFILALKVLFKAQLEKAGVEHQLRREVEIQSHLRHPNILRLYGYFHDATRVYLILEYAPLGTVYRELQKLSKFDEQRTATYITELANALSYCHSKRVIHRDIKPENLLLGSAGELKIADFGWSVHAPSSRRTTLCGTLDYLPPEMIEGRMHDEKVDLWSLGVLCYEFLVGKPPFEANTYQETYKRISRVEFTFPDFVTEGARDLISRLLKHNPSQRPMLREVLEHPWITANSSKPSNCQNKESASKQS
Put plainly: Inhibition of N-terminal flag-tagged Aurora A expressed in Escherichia coli BL21-DE3 by ELISA. For orientation: In an ELISA, binding on a coated surface is turned into a signal by an enzyme label.

For the next assay, the system named is HCT-116. Put plainly: Antiproliferative activity against human HCT116 cells after 4 days by celltiter assay. The class given is functional, cell-based. The settings on record: HCT-116, 96 h.
For the next assay, the system named is HT-29. Put plainly: Antiproliferative activity against human HT-29 cells after 4 days by celltiter assay. The settings on record: HT-29, 96 h. The assay is classed as functional, cell-based.
For assay [1], the target named is T2, Aurora kinase B (Homo sapiens, UniProt Q96GD4). Briefly: Inhibition of N-terminal flag-tagged Aurora B expressed in Escherichia coli BL21-DE3 by ELISA.
Assay [2] deals with T2, Aurora kinase B. Briefly: Inhibition of Aurora B in human HT29 cells assessed as complete loss of phospho-histone H3 staining by immunofluorescence assay. The assay is classed as cell-based, HT-29. The essentials:
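Immunofluorescence for phospho-S10 histone H3 in HCT116 or HT29 cells, scored visually. Value taken as the lowest inhibitor concentration giving complete loss of staining, so it lies above the IC50. Units µM.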

Assay [3] concerns the target T2, Aurora kinase B. Put plainly: Inhibition of Aurora B in human HCT116 cells assessed as complete loss of phospho-histone H3 staining by immunofluorescence assay.

Bounds are passed on as bounds.

T2 sequence (Q96GD4 whole entry): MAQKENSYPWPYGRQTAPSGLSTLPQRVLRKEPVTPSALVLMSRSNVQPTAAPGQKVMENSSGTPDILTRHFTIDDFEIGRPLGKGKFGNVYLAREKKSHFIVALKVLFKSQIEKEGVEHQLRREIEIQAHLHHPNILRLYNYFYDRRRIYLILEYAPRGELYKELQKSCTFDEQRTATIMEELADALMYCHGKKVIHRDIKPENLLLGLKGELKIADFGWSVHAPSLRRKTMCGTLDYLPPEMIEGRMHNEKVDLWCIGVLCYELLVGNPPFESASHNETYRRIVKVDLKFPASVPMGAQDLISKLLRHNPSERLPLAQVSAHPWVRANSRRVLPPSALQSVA

In the case of `O=C(Nc1ccc(Nc2nc(Nc3ccc(O)cc3)ncc2F)cc1)c1ccccc1F`, on Aurora kinase A, half-maximal inhibition (IC50) was put at 14 nM.
For the compound `O=C(NC1CC1)c1ccc(Nc2nc(Nc3ccc(O)cc3)ncc2F)cc1`, the IC50 is 2000 nM in the assay on HCT-116; 27000 nM in the assay on HT-29; 3800 nM against Aurora kinase B [1]; > 30000 nM at Aurora kinase B [2]; > 25000 nM on Aurora kinase B [3]; 54 nM against Aurora kinase A.
On Aurora kinase A, `CCCNC(=O)c1ccc(Nc2nc(Nc3ccc(O)cc3)ncc2F)cc1` showed an IC50 of 49 nM.
On the same count and under the same terms, as for `Cc1ccccc1NC(=O)c1ccc(Nc2nc(Nc3ccc(O)cc3)ncc2F)cc1`, the figure is 20 nM; as for `O=C(Nc1ccccc1)c1ccc(Nc2nc(Nc3ccc(O)cc3)ncc2F)cc1`, 19 nM.
Same read-out and setting: then `Fc1ccc(Nc2ncc(F)c(Nc3ccc(F)cc3)n2)cc1`, with 200 nM.
On the same count and under the same terms, as for `Cc1ccc(NC(=O)c2ccc(Nc3nc(Nc4ccc(O)cc4)ncc3F)cc2)cc1`, the figure is 180 nM; as for `O=C(Nc1ccc(Cl)cc1)c1ccc(Nc2nc(Nc3ccc(O)cc3)ncc2F)cc1`, 64 nM; as for `Cc1cccc(Nc2ncc(F)c(Nc3cccc(C)c3)n2)c1`, 680 nM.
`O=C(Nc1cccc(F)c1)c1ccc(Nc2nc(Nc3ccc(O)cc3)ncc2F)cc1` gave an IC50 against Aurora kinase A of 59 nM.
In the case of `O=C(Nc1ccc(Nc2nc(Nc3ccc(O)cc3)ncc2F)cc1)c1ccccc1Cl`, the IC50 in the assay with HCT-116 is 850 nM; in the assay on HT-29, 7200 nM; against Aurora kinase B [1], 1400 nM; at Aurora kinase B [2] it was > 30000 nM; at Aurora kinase B [3], > 12000 nM.
The compound `CCCc1cnc(Nc2ccc(O)cc2)nc1Nc1ccc(O)cc1` gave an IC50 on Aurora kinase A of 11000 nM.
Still for that read-out and setting: as for `O=C(Nc1ccccc1O)c1ccc(Nc2nc(Nc3ccc(O)cc3)ncc2F)cc1`, the figure is 28 nM.
The same measure, in the same setting: as for `CN(C)C(=O)c1ccc(Nc2nc(Nc3ccc(O)cc3)ncc2F)cc1`, the figure is 640 nM; as for `COc1ccccc1Nc1nc(Nc2ccc(O)cc2)ncc1F`, 20 nM; as for `Cc1ccc(Nc2nc(Nc3ccc(O)cc3)ncc2F)cc1`, 75 nM.
The compound `Oc1ccc(Nc2ncc(F)c(Nc3ccc(O)cc3)n2)cc1` yielded an IC50 at Aurora kinase A of 30 nM.
Same read-out and setting: as for `O=C(Nc1cccc(Cl)c1)c1ccc(Nc2nc(Nc3ccc(O)cc3)ncc2F)cc1`, the figure is 140 nM; as for `Cc1cccc(NC(=O)c2ccc(Nc3nc(Nc4ccc(O)cc4)ncc3F)cc2)c1`, 50 nM.
With `O=C(O)c1ccc(Nc2ncc3c(n2)-c2ccc(Cl)cc2C(c2c(F)cccc2F)=NC3)cc1` [MLN-8054], the IC50 with HCT-116 came out at 100 nM; in the assay with HT-29, 150 nM.
Turning to `CC(C)NC(=O)c1ccc(Nc2nc(Nc3ccc(O)cc3)ncc2F)cc1`, at Aurora kinase A, the IC50 came to 51 nM.
Same read-out and setting: then `COc1ccccc1NC(=O)c1ccc(Nc2nc(Nc3ccc(O)cc3)ncc2F)cc1`, with 78 nM.
On the same count and under the same terms, as for `CCc1cnc(Nc2ccc(O)cc2)nc1Nc1ccc(O)cc1`, the figure is 150 nM.
The same measure, in the same setting: then `Cc1nc(Nc2ccc(O)cc2)nc(Nc2ccc(O)cc2)c1C`, with > 17000 nM.
For the compound `Oc1ccc(Nc2cc(Cl)nc(Nc3ccc(O)cc3)n2)cc1`, the IC50 against Aurora kinase A was > 17000 nM.
Turning to `COc1ccc(NC(=O)c2ccc(Nc3nc(Nc4ccc(O)cc4)ncc3F)cc2)cc1`, it took 14 nM to reach half-maximal inhibition on Aurora kinase A (IC50).
At Aurora kinase A, `COc1cccc(Nc2nc(Nc3ccc(O)cc3)ncc2F)c1` returned an IC50 of 260 nM.
In turn, `Oc1ccc(Nc2ncc(C(F)(F)F)c(Nc3ccc(O)cc3)n2)cc1` yielded an IC50 against Aurora kinase A of 14 nM.
Same read-out and setting: as for `COc1cccc(NC(=O)c2ccc(Nc3nc(Nc4ccc(O)cc4)ncc3F)cc2)c1`, the figure is 36 nM.
Still for that read-out and setting: then `O=C(Nc1ccc(Nc2nc(Nc3ccc(O)cc3)ncc2F)cc1)c1ccccc1`, with 18 nM; and `Oc1ccc(Nc2ccnc(Nc3ccc(O)cc3)n2)cc1`, with 490 nM.
Same read-out and setting: as for `Cc1cccc(Nc2nc(Nc3ccc(O)cc3)ncc2F)c1`, the figure is 180 nM; as for `O=C(Nc1ccccc1F)c1ccc(Nc2nc(Nc3ccc(O)cc3)ncc2F)cc1`, 9 nM; as for `Oc1ccc(Nc2ncc(Cl)c(Nc3ccc(O)cc3)n2)cc1`, 8 nM.
Turning to `Cc1cnc(Nc2ccc(O)cc2)nc1Nc1ccc(O)cc1`, at Aurora kinase A, the concentration for half-maximal inhibition (IC50) was found to be 34 nM.
On to `COc1ccc(Nc2nc(Nc3ccc(O)cc3)ncc2F)cc1`, for which half-maximal inhibition against Aurora kinase A (IC50) was put at 78 nM.
Take `O=C(Nc1ccc(O)cc1)c1ccc(Nc2nc(Nc3ccc(O)cc3)ncc2F)cc1`: at Aurora kinase A, the IC50 stood at 13 nM.
The same measure, in the same setting: as for `Cc1cc(Nc2ccc(O)cc2)nc(Nc2ccc(O)cc2)n1`, the figure is > 17000 nM; as for `O=C(Nc1cccc(O)c1)c1ccc(Nc2nc(Nc3ccc(O)cc3)ncc2F)cc1`, 19 nM; as for `COc1ccc(Nc2ncc(F)c(Nc3ccc(OC)cc3)n2)cc1`, 130 nM.
The same measure, in the same setting: as for `Cc1ccccc1Nc1nc(Nc2ccc(O)cc2)ncc1F`, the figure is 67 nM; as for `N#Cc1cnc(Nc2ccc(O)cc2)nc1Nc1ccc(O)cc1`, 23 nM.
As to `O=C(Nc1ccc(F)cc1)c1ccc(Nc2nc(Nc3ccc(O)cc3)ncc2F)cc1`, on Aurora kinase A, the IC50 is 25 nM.
The same measure, in the same setting: then `NC(=O)c1ccc(Nc2nc(Nc3ccc(O)cc3)ncc2F)cc1`, with 160 nM.

By IC50 is commonly meant the point on the concentration scale where inhibition reaches its midpoint.
